In publication PMC11577422 (Chemical Research in Toxicology, 2024):
Like-named read-outs stand apart in the source and are kept apart here.

Columns and labels:
[1] = Cytotoxicity via cell viability using resazurin reduction in pRH; format: cell-based; details: male, Wistar, rat, primary rat hepatocytes
HepG2 cells = assay: GSH depletion in HepG2 cells after exposure to 2-MF; format: cell-based; details: data not shown
[2] = system: human liver microsomes (HLM); format: in vitro ADME; details: 10 min
Outline: (§1)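 Pooled liver microsomes (male Sprague–Dawley rat; mixed-gender human) at 1.0 mg protein/mL in 50 mM phosphate or Tris buffer with 3 mM MgCl₂ and 4 mM AcLys trap. Preincubated with 2-MF (10–750 μM) for 5 min at 37 °C, NADPH-started, 10 min. Stopped with cold MeCN containing 1 μM AcLys-BDA; AcLys-AcA by HPLC-MS/MS. Kinetics fitted biphasically; heat-inactivated and no-NADPH controls; n = 3–6.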

[3] = system: primary rat hepatocytes (pRH); assay: Adduct formation; format: in vitro ADME; details: for AcCys-AcA formation in cell supernatants / formation of AcLys-AcA in cell supernatants: pRH incubated with 2-MF (10–1000 μM) or AcA (0.1–5 μM), 1–48 h; for AcLys-AcA in cell supernatant compared to the negative control: pRH
Outline: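 Hepatocytes came from adult male Wistar rats (150–250 g) and were used only at ≥80% viability. Cells were seeded at 1 million cells/mL on collagen-coated dishes, allowed 3 h to attach, then PBS-washed. Incubation was at 37 °C, 5% CO₂ with test compound for 1, 6, 18, 24 or 48 h. Supernatants got 1 μM final AcLys-BDA internal standard, SPE cleanup, then UHPLC-ESI⁺-MS/MS (MRM m/z 269.2/164.2). Untreated negative control; n = 3–6.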

pRH = assay: GSH depletion in pRH after exposure to 2-MF; format: cell-based, rat; details: data not shown
[4] = system: rat liver microsomes (RLM); details: ref Ravindranath and Boyd (1985) [9], cited from earlier work; for Km: RLM
CYP 2E1 [5] = molecular target: CYP 2E1 (Homo sapiens, UniProt P05181); format: in vitro ADME; details: Supersomes CYP 2E1, 100 and 500 μM 2-MF, 10, 30 or 60 min; negative control without NADPH
[6] = system: rat liver microsomes (RLM); format: in vitro ADME; details: RLM, untr.; II) low substrate concentrations (10 and 100 μM 2-MF); 10 min
Outline: as §1

[7] = Chemical reaction of AcA with AcCys, adduct determined by HPLC-MS/MS; format: physicochemical; details: AcA (1 μM) with AcCys (4 mM) in water, 37 °C
Outline: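 Mixture shaken at 600 rpm and sampled over incubation time. Adduct was detected by HPLC-ESI⁺-MS/MS on a Synergi Hydro-RP column with a formic acid/acetonitrile gradient, MRM quantifier m/z 241.9/112.9, and reported as peak area (AUC). n = 3, mean ± standard deviation.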

[8] = Chemical reaction of AcA with AcLys, adduct determined by HPLC-MS/MS; format: physicochemical
Outline: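 AcA was at 10 μM; the mixture was shaken at 600 rpm to mimic the microsomal incubation matrix and sampled over time. AcLys-AcA was measured by HPLC-ESI⁺-MS/MS. n = 3, mean ± standard deviation.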

[9] = Stability of AcLys-AcA in solvents; format: physicochemical
CYP 2E1 [10] = details: ref Peterson et al. (2005) [32]; cited from earlier work
[11] = system: human liver microsomes (HLM); details: 50 μM furan, ref Gates et al. (2012) [30]; cited from earlier work
[12] = system: rat liver microsomes (RLM); details: untr., 50 μM furan, ref Gates et al. (2012) [30]; cited from earlier work
[13] = system: rat liver microsomes (RLM); details: pretr., ref Peterson et al. (2005) [32]; cited from earlier work
CYP 2E1 [14] = details: cited from earlier work
[15] = 20 or 400 μM furan, ref Gates et al. (2012) [30]

CYP 2E1 (Homo sapiens, UniProt P05181), sequence (P05181 whole entry): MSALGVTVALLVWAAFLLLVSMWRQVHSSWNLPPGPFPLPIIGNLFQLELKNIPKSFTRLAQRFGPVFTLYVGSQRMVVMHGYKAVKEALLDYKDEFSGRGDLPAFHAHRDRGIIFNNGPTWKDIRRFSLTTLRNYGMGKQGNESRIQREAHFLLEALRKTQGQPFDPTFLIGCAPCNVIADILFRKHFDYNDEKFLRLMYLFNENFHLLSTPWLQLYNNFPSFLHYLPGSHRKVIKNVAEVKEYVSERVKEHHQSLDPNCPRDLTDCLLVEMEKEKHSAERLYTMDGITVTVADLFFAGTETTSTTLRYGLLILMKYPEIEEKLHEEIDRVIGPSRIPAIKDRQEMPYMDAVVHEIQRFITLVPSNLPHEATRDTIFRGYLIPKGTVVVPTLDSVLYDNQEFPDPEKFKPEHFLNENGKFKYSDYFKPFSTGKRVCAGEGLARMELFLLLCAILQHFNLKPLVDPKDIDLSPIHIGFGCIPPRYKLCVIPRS

Structure (SMILES): Cc1ccco1 [2-MF, 2-Methylfuran]
- EC50 at 24 h [1]: 551 ± 53.1 µM
- depletion of GSH (HepG2 cells): no depletion of GSH
- vmax ([2]; HLM; I) high substrate concentrations (250, 500, 750 μM 2-MF)): 0.88 μmol/(mg prot.·min)
- vmax ([2]; HLM; II) low substrate concentrations (10 and 100 μM 2-MF)): 0.12 μmol/(mg prot.·min)
- AcCys-AcA formation in cell supernatants [3]: No evidence of AcCys-AcA formation
- formation of AcLys-AcA in cell supernatants [3]: detected
- AcLys-AcA in cell supernatant compared to the negative control ([3]; 100 μM 2-MF, 1 h): significant increase
- depletion of GSH (pRH): no depletion of GSH
- vmax ([4]; RLM from untreated rats, Eadie-Hofstee): 0.53 μmol/2 mg microsomal protein/min
- Km ([4]; pretr. (phenobarbital)): 463 µM
- Km ([4]; untr., 2.5–20 mM total 2-MF): 1420 µM
- vmax ([4]; rats pretreated with phenobarbital): 0.81 μmol/2 mg microsomal protein/min
- AcA formation compared to the negative control (CYP 2E1 [5]): significant formation of AcA
- vmax [6]: 0.09 μmol/(mg prot.·min)

Structure (SMILES): CC(=O)C=CC=O [AcA, 3-acetylacrolein]
- EC50 at 24 h [1]: 8.5 ± 1.3 µM
- time to completion of adduct formation [7]: < 1 min
- AcCys-AcA formation in cell supernatants [3]: No evidence of AcCys-AcA formation
- formation of AcLys-AcA in cell supernatants [3]: detected
- AcLys-AcA in cell supernatant compared to the negative control ([3]; 0.5 μM AcA, 48 h): differed significantly
- AcLys-AcA in cell supernatant compared to the negative control ([3]; 5 μM AcA, all time points (1–48 h)): highly significant increase
- time to completion of adduct formation ([8]; AcA (1; 10 μM) with AcLys (4 mM) in K2HPO4 buffer (50 mM, pH 7.4), 37 °C): < 1 min

Structure (SMILES): CC(=O)N[C@@H](CCCCN1C(=O)C=CC1C)C(=O)O (stereo partly drawn) [AcLys-AcA, L-2-Acetamido-6-(2-methyl-5-oxo-2,5-dihydro-1H-pyrrol-1-yl)hexanoic Acid]
- stability (NMR) ([9]; in organic solvents): unstable
- stability of NMR and MS signals ([9]; in water): stable
- stability of adduct yield ([8]; reaction mixture of AcA with AcLys (4 mM) in K2HPO4 buffer pH 7.4, 37 °C): stable for up to 24 h

Structure (SMILES): c1ccoc1 [Furan]
- Ecat (CYP 2E1 [10]): 3.9e-1
- Km (CYP 2E1 [10]): 65.1 ± 16.4 µM
- kcat (CYP 2E1 [10]): 26 μmol/(μmol CYP·min)
- vmax [11]: 0.0013 μmol/(mg prot.·min)
- vmax [12]: 0.0016 μmol/(mg prot.·min)
- Km [13]: 18.5 ± 6.8 µM
- Km (CYP 2E1 [14]; [15]): 24 ± 13 µM
- kcat (CYP 2E1 [14]; [15]): 34 ± 4 μmol/(μmol CYP·min)
- vmax (CYP 2E1 [14]; 20 or 400 μM furan, ref [30]): 34 ± 4 pmol BDA/pmol CYP/min
- Ecat (CYP 2E1 [14]; ref Gates et al. (2012) [30]): 1.4
